Data on 20 compounds can be found in ChEMBL document CHEMBL2346610, “N-Alkyldeoxynojirimycin derivatives with novel terminal tertiary amide substitution for treatment of bovine viral diarrhea virus (BVDV), Dengue, and Tacaribe virus infections” (Bioorg Med Chem Lett, 2013).

Each structure is given as a SMILES string. Active and inactive are the calls of the source. The calls are words filed in the database; no cut-off is given here.

What is called CC50 is the concentration giving 50% cytotoxicity. Usually EC50 stands for the concentration at which the effect is half-maximal.

Data set [1] is described as follows: Cytotoxicity against BHK cells by MTT assay. In kind it is cell-based, Mesocricetus auratus. The settings on record: hamster. On the technique in general: Tetrazolium dyes change colour on reduction, which living cells bring about.
Data set [2] relates to Bovine viral diarrhea virus 1. Description: Antiviral activity against BVDV infected in MDBK cells assessed as reduction of viral yield. In kind it is functional, organism-based. To be noted: Bovine viral diarrhea virus isolates and strains. An outline of the steps:
(§1)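 Assays were run in MDBK cells. BVDV antiviral activity was measured by virus yield reduction and reported as EC50. Cytotoxicity was measured by MTT assay and reported as CC50.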

The test system of data set [3] is Dengue virus. Briefly: Antiviral activity against Dengue virus infected in BHK cells. In kind it is functional, organism-based.
The subject of data set [4] is Tacaribe virus. Description: Antiviral activity against Tacaribe virus infected in human Huh7.5 cells. To be noted: Mammarenavirus tacaribeense, Huh-7. The data set is classed as functional, organism-based.
A short description of data set [5]: Cytotoxicity against human Huh7.5 cells by MTT assay. The data set is classed as cell-based, Huh-7.
Data set [6] is described as follows: Cytotoxicity against MDBK cells by MTT assay. The data set is classed as cell-based, Bos taurus. The settings on record: cattle. In outline: as §1
Data set [7] concerns Bovine viral diarrhea virus 1. Description: Reduction of BVDV E2 protein mobility rate infected in MDBK cells at EC50 after 22 hrs by Western blot analysis. The data set is classed as functional, organism-based. An outline of the steps: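 MDBK cells were infected with BVDV at MOI 1 for 1 h, then mock-treated or compound-treated. Cells were harvested 22 h post-infection. Lysates were run on electrophoresis and Western blotted, detecting BVDV E2 glycoprotein and β-actin loading control simultaneously.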
(A western blot detects proteins with antibodies after separation by electrophoresis.)

In the case of `CC(C)(C)CC(=O)N(CCCCCCN1C[C@H](O)[C@@H](O)[C@H](O)[C@H]1CO)C1CCCCC1`, the half-maximal cytotoxic concentration (CC50) in data set [1], in data set [5] and in data set [6] was greater than 500 µM each time. The EC50 turned out to be 0.18 µM in data set [2], 1.5 µM in data set [3] and 0.4 µM in data set [4]. Also, the outcome in data set [7] was Active.

Turning to `CC(C)(C)C(=O)N(CCCCCCN1C[C@H](O)[C@@H](O)[C@H](O)[C@H]1CO)c1ccc(F)cc1F`, the cytotoxic concentration (CC50) in data set [1], in data set [5] and in data set [6] was greater than 500 µM throughout. For the same compound, the figures for the EC50 in data set [2], in data set [3] and in data set [4] were 0.25 µM, 2.2 µM and 2.5 µM, respectively. In addition, in data set [7], the result was Active.

With `CC(=O)N(CCCCCCN1C[C@H](O)[C@@H](O)[C@H](O)[C@H]1CO)c1ccc(F)cc1F`, the EC50 in data set [2] was 6 µM. In addition, the cytotoxic concentration (CC50) in data set [6] is greater than 500 µM. Moreover, the outcome in data set [7] was Active.

On to `CC1CCCCC1NCCCCCCN1C[C@H](O)[C@@H](O)[C@H](O)[C@H]1CO` (stereo partly specified), for which the EC50 in data set [2] is greater than 100 µM. In data set [6], this compound came in with a cytotoxic concentration (CC50) greater than 500 µM. In addition, the result in data set [7] was inactive.

Take `C[C@H]1CCCC[C@@H]1OCCCCCCN1C[C@H](O)[C@@H](O)[C@H](O)[C@H]1CO`: in data set [2], the concentration giving a half-maximal response (EC50) was found to be 3.3 µM.

`CC(C)(C)C(=O)N(CCCCCCN1C[C@H](O)[C@@H](O)[C@H](O)[C@H]1CO)C1CCCCCC1`: the 50% cytotoxic concentration (CC50) in data set [1], in data set [5] and in data set [6] was greater than 500 µM each time. In addition, the values for the concentration giving a half-maximal response (EC50) in data set [2], in data set [3] and in data set [4] were 0.4 µM, 0.8 µM and 1 µM, respectively.

Take `CC(=O)N(CCCCCCN1C[C@H](O)[C@@H](O)[C@H](O)[C@H]1CO)c1cc(F)ccc1F`: the 50% effective concentration (EC50) in data set [2] came to 5 µM. For the same compound, the cytotoxic concentration (CC50) in data set [6] was greater than 500 µM.

For the compound `CC1CCCCC1N(CCCCCCN1C[C@H](O)[C@@H](O)[C@H](O)[C@H]1CO)C(=O)OC(C)(C)C` (stereo partly specified), the cytotoxic concentration (CC50) in data set [1] amounted to 230 µM; in data set [5], 240 µM; in data set [6], 250 µM. Moreover, the concentration for a half-maximal effect (EC50) is 0.4 µM in data set [2], 0.3 µM in data set [3] and 0.3 µM in data set [4]. The result in data set [7] was Active.

On to `CC(C)(C)C(=O)N(CCCCCCN1C[C@H](O)[C@@H](O)[C@H](O)[C@H]1CO)c1cc(F)ccc1F`, for which the cytotoxic concentration (CC50) in data set [1], in data set [5] and in data set [6] was greater than 500 µM throughout. Also, the results for the EC50 in data set [2], in data set [3] and in data set [4] were 0.4 µM, 5.4 µM and 0.62 µM, respectively.

`CC(C)(C)C(=O)N(CCCCCCN1C[C@H](O)[C@@H](O)[C@H](O)[C@H]1CO)C1C2CC3CC(C2)CC1C3` (stereo partly specified): the CC50 in data set [1] is 192 µM; in data set [5] it was 125 µM; in data set [6], 180 µM. Besides, the values for the EC50 in data set [2], in data set [3] and in data set [4] were 0.31 µM, 0.125 µM and 0.5 µM, respectively.

On to `CC(C)(C)C(=O)N(CCCCCCN1C[C@H](O)[C@@H](O)[C@H](O)[C@H]1CO)C1CCCCC1`, for which the cytotoxic concentration (CC50) is greater than 500 µM in data set [1], 500 µM in data set [5] and greater than 500 µM in data set [6]. Also, the results for the concentration giving a half-maximal response (EC50) in data set [2], in data set [3] and in data set [4] were 0.2 µM, 0.28 µM and 0.2 µM, respectively. Besides, in data set [7], the outcome was Active.

For `CC(C)(C)C(=O)N(CCCCCCN1C[C@H](O)[C@@H](O)[C@H](O)[C@H]1CO)C1CC1`, the CC50 in data set [1] and in data set [6] was greater than 500 µM throughout. Besides, the concentration for a half-maximal effect (EC50) in data set [2] came out at 3.75 µM; in data set [3], 8.8 µM. Moreover, the outcome in data set [7] was Active.

As for `CC(C)(C)C(=O)N(CCCCCCN1C[C@H](O)[C@@H](O)[C@H](O)[C@H]1CO)C1CCC1`, the CC50 in data set [1] and in data set [6] was greater than 500 µM each time. The EC50 in data set [2] worked out at 0.8 µM; in data set [3], 1.9 µM.

Regarding `CC(C)(C)OC(=O)NCCCCCCN1C[C@H](O)[C@@H](O)[C@H](O)[C@H]1CO`, in data set [2], the concentration giving a half-maximal response (EC50) worked out at 2.5 µM. In data set [6], the 50% cytotoxic concentration (CC50) was greater than 500 µM. The result in data set [7] was Active.

Take `CC(C)(C)C(=O)N(CCCCCCN1C[C@H](O)[C@@H](O)[C@H](O)[C@H]1CO)C1CCCC1`: the cytotoxic concentration (CC50) in data set [1], in data set [5] and in data set [6] was greater than 500 µM in each case. Besides, the concentration for a half-maximal effect (EC50) is 0.85 µM in data set [2], 2 µM in data set [3] and 4 µM in data set [4].

Turning to `CC1CCCCC1N(CCCCCCN1C[C@H](O)[C@@H](O)[C@H](O)[C@H]1CO)C(=O)C(C)(C)C` (stereo partly specified), the values for the 50% cytotoxic concentration (CC50) in data set [1], in data set [5] and in data set [6] were greater than 500 µM, 310 µM and greater than 500 µM, respectively. Also, the EC50 in data set [2] amounted to 0.22 µM; in data set [3], 0.32 µM; in data set [4], 0.2 µM. Further, the result in data set [7] was Active.

Turning to `CC(C)(C)C(=O)N(CCCCCCN1C[C@H](O)[C@@H](O)[C@H](O)[C@H]1CO)C1CCCCCCC1`, the figures for the CC50 in data set [1], in data set [5] and in data set [6] were 208 µM, 150 µM and 270 µM, respectively. In addition, the EC50 worked out at 0.24 µM in data set [2], 0.8 µM in data set [3] and 0.29 µM in data set [4].

Regarding `CC(C)(C)C(=O)N(CCCCCCN1C[C@H](O)[C@@H](O)[C@H](O)[C@H]1CO)C12CC3CC(CC(C3)C1)C2`, the cytotoxic concentration (CC50) was greater than 500 µM in data set [1], 170 µM in data set [5] and 420 µM in data set [6]. The concentration for a half-maximal effect (EC50) in data set [2] worked out at 0.21 µM; in data set [3] it was 1.38 µM; in data set [4] it was 0.21 µM.

With `OC[C@@H]1[C@@H](O)[C@H](O)[C@@H](O)CN1CCCCCCN(C1CCCCC1)C1CCCCC1`, the EC50 in data set [2] worked out at 6.3 µM. The CC50 in data set [6] was greater than 500 µM. Also, the outcome in data set [7] was Active.

For `CC(=O)N(CCCCCCN1C[C@H](O)[C@@H](O)[C@H](O)[C@H]1CO)C1CCCCC1`, the 50% cytotoxic concentration (CC50) in data set [1], in data set [5] and in data set [6] was greater than 500 µM each time. In addition, the EC50 in data set [2] was 0.28 µM; in data set [3], 14 µM; in data set [4] it was 1 µM.
